Results: ChEMBL document CHEMBL4373675, “Derivatisation of parthenolide to address chemoresistant chronic lymphocytic leukaemia” (Medchemcomm, 2019)
Active and inactive are the calls of the source. The rule behind the calls is not given here.

Tests used:
MEC1 = experiment: Antiproliferative activity against human MEC1 cells assessed as cell death in presence of ROS scavenger N-acetyl-L-cysteine by alamar blue assay; type: functional, cell-based
In short: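 MEC1 CLL cells (ATCC; carry mutated p53) were pretreated with N-acetylcysteine and then exposed to compound across a concentration series. Viability was read by alamarBlue, and EC50 was taken from concentration-activity plots.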

[1] = AUC (0 to infinity) in mouse at 1 mg/kg, iv; type: ADME, organism-based; design: dose 1 mg/kg, route intravenous, time infinity; conditions: in vivo
[2] = AUC in mouse at 10 mg/kg, po; type: ADME, organism-based; conditions: in vivo
[3] = Intrinsic clearance in mouse hepatocytes assessed as per million cells; type: ADME, cell-based, Hepatocyte; conditions: read-out: CLH
In short: (§1)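 Metabolic stability was measured in mouse hepatocytes. Intrinsic clearance is given in µL min⁻¹ per million cells, alongside half-life in min.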

[4] = Half life in mouse hepatocytes; type: ADME, cell-based, Hepatocyte; in short: as §1
[5] = Oral bioavailability in mouse at 10 mg/kg; type: ADME, organism-based; conditions: in vivo
[6] = Tmax in mouse at 10 mg/kg, po; type: ADME, organism-based; conditions: in vivo
[7] = Permeability across apical to basolateral side in human Caco2 cells; type: ADME, cell-based; conditions: Caco-2
In short: (§2)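 Permeability was measured in a Caco-2 monolayer at pH 7.4 in both the apical-to-basolateral and basolateral-to-apical directions. Results are given as mean apparent permeability (Papp, 10⁻⁶ cm s⁻¹), and efflux ratio was derived from the two directions.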

[8] = Volume of distribution at steady state in mouse at 1 mg/kg, iv; type: ADME, organism-based; conditions: in vivo, read-out: Vdss
[9] = Half life in aqueous solution at pH 7.4; type: physicochemical
[10] = Permeability across basolateral to apical side in human Caco2 cells; type: ADME, cell-based; conditions: Caco-2; in short: as §2

| Structure (SMILES) | Activity (MEC1) | AUC(0-inf) [1] [ng·h/mL] | AUC(0-inf) [2] [ng·h/mL] | hepatocyte CLint [3] [µL/min/1e6 cells] | half-life [4] [h] | bioavailability [5] [%] | Tmax [6] [h] | Papp A→B [7] [×10⁻⁶ cm/s] | Vd [8] [L/kg] | half-life [9] [h] | Papp B→A [10] [×10⁻⁶ cm/s] |
| --- | --- | --- | --- | --- | --- | --- | --- | --- | --- | --- | --- |
| C/C1=C\CC[C@@]2(C)O[C@@H]2[C@H]2OC(=O)[C@@H](CN3CCC(c4cc(O)nc(C)n4)CC3)[C@@H]2CC1 | inactive | 289 | 1700 | 22 | – | – | – | – | – | – | – |
| C/C1=C/CC[C@@]2(C)O[C@@H]2[C@H]2OC(=O)[C@@H](CN3CCCC3)[C@@H]2CC1 | – | 80.5 | 711 | 22 | 1.08 | 95.8 | 0.5 | 15.9 | 11.6 | > 2 | 16.2 |
| C/C1=C\CC[C@@]2(C)O[C@@H]2[C@H]2OC(=O)[C@@H](CN[C@@H](Cc3ccccc3)C(=O)O)[C@@H]2CC1 | – | – | – | 16 | – | – | – | – | – | – | – |
